Assay outcomes deposited in PubChem by Broad Institute.
Shown are actives, neighbours in structure and some others; about 2.9% of the full set was active somewhere.
INS-1E GSIS act = GLuc luminescence reporter in INS-1E cells, primary screen for activators of glucose-dependent secretion of insulin; INS-1E GLuc reporter insulin secretion, 2-3 h; activation, % at 16.6 µM; 370,000 tested, 0.61% active; AID 743287, 2014;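 active means lowest replicate activation of at least 40%, so every replicate reaches that level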;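 further: 0% = median of neutral control wells and 100% = median of IBMX positive control wells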
dFosB activator = activators of delta FosB homodimer, primary screen, biochemical, fluorescence polarization, TAMRA-CDK5 oligo, single point | purified delta FosB; percent of positive-control signal above neutral wells | AID 493131, 2011 | activation, % at 25 µM | 340,000 tested, 0.99% active;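 active means mean activation above about 17%, with every replicate also reaching it, limit read from the data, passing the limit was not always enough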
CDK5 p35 inh = inhibitors of human CDK5/p35 kinase, primary screen, biochemical, single concentration; inhibition, % at 10 µM; Cyclin-dependent kinase 5 (Homo sapiens) + Cyclin-dependent kinase 5 activator 1 (Homo …; Recombinant CDK5/p35, ADP-Glo luminescence, 60 min; AID 488839, 2010; 330,000 tested, 0.01% active;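 active means highest replicate inhibition of at least 50% and at least 75% of replicates reaching 50%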;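 further: plate controls were DMSO neutral control for no effect and GW8510 at 10 µM for full effect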
Target sequence (Q00535 whole entry, looked up): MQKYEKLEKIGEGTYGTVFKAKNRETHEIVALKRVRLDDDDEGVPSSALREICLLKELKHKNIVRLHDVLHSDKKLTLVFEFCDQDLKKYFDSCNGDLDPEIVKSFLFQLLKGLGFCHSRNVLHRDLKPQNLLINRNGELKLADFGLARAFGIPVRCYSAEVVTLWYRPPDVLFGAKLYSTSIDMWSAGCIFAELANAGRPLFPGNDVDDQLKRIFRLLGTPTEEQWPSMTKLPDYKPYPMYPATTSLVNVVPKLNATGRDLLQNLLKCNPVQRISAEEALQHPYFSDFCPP
Target sequence (Q15078 whole entry, looked up): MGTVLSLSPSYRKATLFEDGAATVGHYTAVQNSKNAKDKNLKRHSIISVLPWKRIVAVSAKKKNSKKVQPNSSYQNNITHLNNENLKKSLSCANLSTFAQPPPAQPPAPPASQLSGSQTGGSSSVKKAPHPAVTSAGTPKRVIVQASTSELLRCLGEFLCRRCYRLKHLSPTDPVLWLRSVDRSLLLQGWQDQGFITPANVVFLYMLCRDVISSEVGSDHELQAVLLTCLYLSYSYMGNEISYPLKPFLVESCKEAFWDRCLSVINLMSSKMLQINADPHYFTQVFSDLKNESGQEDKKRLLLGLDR
Env fusion inh = inhibitors of HIV-1 Env-driven cell-cell fusion, primary screen, HeLa-JRFL effector, CEM21 target cells, luciferase | inhibition, % at 12.3 µM | 360,000 tested, 1.1% active;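 active means mean replicate inhibition score of at least 50 and every replicate individually at or above 50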;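 further: 0% = plate neutral controls and 100% = maraviroc near 300 nM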
PAX8 inh HTS = inhibitors of PAX8-driven TPO luciferase reporter, primary screen, RMG-I cells, single concentration. 360,000 tested, 1.2% active. AID 652154, 2013. SteadyGlo, 24 h. inhibition, % at 12.6 µM;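 active means mean replicate inhibition at least 60% with every replicate also reaching 60%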;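 further: luciferase light reporting Pax8 driven TPO promoter activity; plate controls were median of neutral control wells for no effect and mitoxantrone controls for full effect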
Cneo AK release = Cryptococcus neoformans cell lysis inducers, primary screen, AK release luminescence, single concentration; AID 651654, 2012; lysis activity, % at 15 µM; C. neoformans lysis, adenylate kinase release luminescence, 4 h; normalised: neutral wells 0, clomiphene wells 100; 360,000 tested, 0.2% active;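 active means mean lysis activity across replicates of at least 80%, whatever share of replicates individually reach that level; inactive means mean lysis activity below 80%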
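Assay system: Cryptococcus neoformans yeast cells / Dosing: single-point compound dose / Timing: 4 h at 37 °C static, read 1 h later / Measured by: luminescence of released adenylate kinase using an AK detection reagent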
* = called active by the depositor; ? = inconclusive; . = no result shown; [ ] = remark or other dose.

SMILES	INS-1E GSIS act	dFosB activator	CDK5 p35 inh	Env fusion inh	PAX8 inh HTS	Cneo AK release
Cc1noc(C)c1S(=O)(=O)N(C)C[C@H]1OCCCC[C@H](C)Oc2ccc(NS(=O)(=O)c3ccc(Cl)cc3)cc2C(=O)N([C@@H](C)CO)C[C@@H]1C	-14	.	.	33[16.7 µM]	47	2
COc1ccc(-c2cnc3c(NC=O)cc(-c4ccc(S(C)(=O)=O)cc4)cn23)cc1OC	.	.	.	1	22	-2
O=C1NC(=O)C2(CCCCC2C2CCCCC2)N1 (stereo not given)	62*	1	0	.	6	0
CN(C)CC(=O)N1[C@H](CO)[C@@H](c2ccc(C#CC3CCCCC3)cc2)[C@@H]1C#N	-7	.	.	-5[16.7 µM]	-40	3
COC(=O)C1=C(C)N(Cc2cccc(C(F)(F)F)c2)C(=NCC2CC2)NC1c1cccc(Cl)c1 (stereo not given)	.	.	.	3	44	.
CCNc1nc(Oc2ccc(C(=O)OC)cc2)nc(N(C)C)n1	.	6	0	.	.	.
Cc1noc(C)c1NC(=O)N(C)C[C@H]1OCCCC[C@@H](C)Oc2ccc(NC(=O)NC3CCCCC3)cc2C(=O)N([C@@H](C)CO)C[C@H]1C	-6	.	.	16[16.7 µM]	11	0
N#C/C(=C\c1cn(CCOc2ccccc2)c2ccccc12)C(=O)NCc1cccs1	99*	7	1	5	13	2
Cc1ccc(C(C(=O)NC(C)(C)C)N(Cc2cccs2)C(=O)c2csnn2)cc1 (stereo not given)	-15	-12	-1	79*	.	1
O=C(NNC(=O)c1cc2cc3ccccc3nc2s1)c1cccc(C(F)(F)F)c1	75*	5	-1	.	.	4
CC(=O)CC1c2ccccc2C=C(c2ccsc2)N1c1ccc(-c2cccs2)cc1 (stereo not given)	-35	.	.	7	75*	.
CC(C)(C)n1nc(Cc2cccc3ccccc23)c2c(N)ncnc21	-4	2	-1	82*	17	-2
COc1cc2c(c(OC)c1OC)-c1ccc(OC)c(=O)cc1C(NC(=O)c1ccccc1)CC2 (stereo not given)	-5	-6	4	-65	70*	.
O=C(NCc1ccc2c(c1)OCO2)C(C(=O)c1ccccc1)n1cc(Cl)ccc1=O (stereo not given)	8	0	1	.	85*	.
COc1ccc(S(=O)(=O)Nc2ccc3c(c2)C(=O)N([C@@H](C)CO)C[C@H](C)[C@H](CN(C)C)OCCCC[C@H](C)O3)cc1	0	.	.	-5[16.7 µM]	4	.
Cc1cc(C(=O)Nc2ccc3c(c2)C(=O)N(C)[C@@H]2CC[C@@H](CC(=O)NCc4ccc(-c5ccccc5)cc4)O[C@H]2CO3)no1	-7	.	.	-23[16.7 µM]	39	52
COc1ccccc1-c1cc(C(F)(F)F)nc(S(=O)(=O)CCCC(=O)Nc2cc(C)on2)n1	.	-5	-1	.	.	0
C[C@H]1CN([C@@H](C)CO)S(=O)(=O)c2ccc(C#CC3CC3)cc2O[C@H]1CN(C)C	-2	.	.	-15[16.7 µM]	.	3
Cc1cc(C)c(C)c(S(=O)(=O)N2CCC(C(=O)Nc3ccc(S(=O)(=O)N4CCOCC4)cc3)CC2)c1C	-8	-4	1	57*	29	2
CCCc1cn(CC[C@@H]2CC[C@H](NC(=O)C3CC3)[C@H](CO)O2)nn1	2	.	.	7[16.7 µM]	-12	49
Cc1noc(C)c1S(=O)(=O)Nc1ccc2c(c1)C(=O)N([C@H](C)CO)C[C@H](C)[C@H](CN(C)Cc1ccc(C(F)(F)F)cc1)OCCCC[C@H](C)O2	-8	.	.	2[16.7 µM]	74*	23
CCn1nc(NC(=O)c2ccco2)c2cc3ccccc3nc21	44*	5	-3	-67	.	-2
CC(C)NC(=O)Nc1cccc2c1O[C@H](CN(C)C)[C@H](C)CN([C@@H](C)CO)C2=O	30	.	.	23[16.7 µM]	-8	92*
C[C@@H]1CN([C@@H](C)CO)C(=O)c2cccc(NC(=O)Nc3ccc(C(F)(F)F)cc3)c2O[C@@H]1CN(C)Cc1ccc(Oc2ccccc2)cc1	-5	.	.	-34[16.7 µM]	.	-2
CCCC(=O)Nc1ccc2c(c1)C(=O)N(C)C[C@@H](OC)[C@H](C)CN(CC1CCOCC1)[C@H](C)CO2	14	.	.	.	.	.
SMILES	INS-1E GSIS act	dFosB activator	CDK5 p35 inh	Env fusion inh	PAX8 inh HTS	Cneo AK release
CC=Cc1ccc2n(c1=O)C[C@H]1[C@H](CO)[C@@H](C(=O)NC3CCC3)N(CCC(F)(F)F)[C@@H]21 (mixture of isomers)	0	.	.	.	.	.
COc1ccc(-c2ccc(=O)n(CC(=O)Nc3cccc(O)c3)n2)cc1OC	117*	5	-1	-7	.	1
Cc1ccc(C(=O)NNC(=O)CCCN2C(=O)/C(=C/c3ccccc3Cl)SC2=S)cc1	-8	-16	0	-11	19	7
O=[N+]([O-])c1cccc(/C=C/c2nc[nH]c2[N+](=O)[O-])c1	40*	-5	-1	-25	-15	4
Cc1cc(N/N=C/c2ccccc2O)c2ccccc2n1	-3	-26	1	-4	5	-1
C[C@@H]1CCCCO[C@@H](CN(C)C(=O)Nc2cccc3ccccc23)[C@H](C)CN([C@H](C)CO)C(=O)c2cc(NS(=O)(=O)c3ccccc3)ccc2O1	33	.	.	-7[16.7 µM]	80*	-2
COc1cccc(-c2ccc3c(c2)[C@H]2[C@H](CCN2S(=O)(=O)c2cccc(OC)c2)[C@@H](CO)N3)c1	-2	.	.	.	29	-4
COc1cccc(Cl)c1NC(=O)N1CCc2c([nH]c3ccccc23)C1C(F)(F)F (stereo not given)	-7	-5	-1	83*	26	.
COc1cccc(S(=O)(=O)Nc2ccc3c(c2)[C@H]2C[C@H](CC(=O)NCc4ccccc4F)O[C@H](CO)[C@H]2O3)c1	-1	.	.	?	97*	0
CC1(C)C2CCC(C2)C1(C)NC(=O)CNCC1CCCCC1 (stereo not given)	-17	5	1	61*	-1	.
N=c1n(CC(=O)c2ccc(Br)cc2)c2ccccc2n1Cc1ccccc1	18	35*	0	-7	-24	0
COc1cc(/C=N/NC(=O)C(=O)Nc2ccccn2)ccc1O	2	4	0	-5	10	-4
CC1=C([N+](=O)[O-])C(c2cccc(Br)c2)C2=C(N1)c1ccccc1C2=O (stereo not given)	.	-7	0	138*	85*	6
C[C@@H]1CN([C@H](C)CO)C(=O)c2cc(-c3ccc(C#N)cc3)cnc2O[C@@H]1CN(C)C(=O)Nc1ccc(F)cc1	3	.	.	-9[16.7 µM]	.	83*
COc1ccccc1-c1ccc2c(c1)[C@H]1[C@H](CCN1S(=O)(=O)c1ccccc1OC)[C@@H](CO)N2	4	.	.	.	65*	-6
C[C@@H]1CCCCO[C@H](CN(C)Cc2ccccc2)[C@@H](C)CN([C@H](C)CO)C(=O)c2cc(NS(=O)(=O)c3cccs3)ccc2O1	4	.	.	-28[16.7 µM]	-11	-2
COc1cc(SC)ccc1C(=O)Nc1ncc(C)s1	32	-22	1	39	84*	.
CCNC(=S)N/N=C/c1ccc(F)cc1	-2	.	.	4	24	.
Cc1ccc(S(=O)(=O)Nc2ccc3c(c2)C(=O)N([C@@H](C)CO)C[C@H](C)[C@H](CN(C)Cc2ccc(Cl)c(Cl)c2)O3)cc1	-37	.	.	.	.	6
